Measurements from ChEMBL document CHEMBL1124429, “Heterocyclic analogues of benzamide antiarrhythmic agents” (J Med Chem, 1989).
One block for each compound: values may come before it.

Assays:
Canis familiaris [1] = organism: Canis familiaris; test: Percent change from control in the rate of rise of phase 0 of the action potential at 10 uM concentration on Canine Purkinje fibers.; value ranges from -21- -37; format: organism-based, Canis lupus familiaris, Purkinje fiber; details: dog, in vitro
[2] = Maximum Percent change from control in the rate of rise of phase 0 of the action potential at 100 Purkinje fibers.; format: tissue-based, Purkinje fiber
Procedure, shortened: (§1)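 Isolated canine Purkinje fibers were superfused with physiological saline gassed with 95% O2/5% CO2 (pH 7.35–7.40) at 36 ± 0.5 °C. Paced at 1.0 Hz with 2-ms pulses at twice diastolic threshold. After up to 1 h stabilization, compounds were tested over 10^-8 to 10^-3 M, 30 min per concentration, one compound per fiber, with vehicle controls. Intracellular microelectrodes (3 M KCl) recorded Vmax and APD95; maximum percent change from control is reported with its concentration.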

Canis familiaris [3] = organism: Canis familiaris; test: Maximum Percent change from control in the rate of rise of phase 0 of the action potential at 10 uM concentration on Canine Purkinje fibers.; format: functional, Canis lupus familiaris, Purkinje fiber; details: dog, in vitro; procedure, shortened: as §1
Canis familiaris [4] = organism: Canis familiaris; test: Maximum Percent change from control in the rate of rise of phase 0 of the action potential at 30 uM concentration on Canine Purkinje fibers.; set-up: species or system Canis lupus familiaris, Purkinje fiber; details: dog, in vitro; procedure, shortened: as §1
Canis familiaris [5] = organism: Canis familiaris; test: Maximum percent change in conduction time (CT) at 10 uM concentration tested on Canine ventricular muscle fibre; value ranges from -12 - -5; format: functional, Canis lupus familiaris, Muscle tissue
Procedure, shortened: (§2)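 Canine right ventricular papillary muscle strips were superfused at 36 ± 0.5 °C with saline gassed with 95% O2/5% CO2. Diastolic threshold was found with 2-ms stimuli at 4000 ms cycle length, then pacing at 4× threshold for 60 min equilibration. FRP was measured at 1000 ms cycle length by S1-S2 premature stimulus after every tenth S1. Conduction time came from a bipolar electrogram. Various compound concentrations were tested, one compound per strip, with vehicle controls. Percent change from control was taken at 10 µM, or the maximum change with its concentration; for N ≥ 3, mean with range.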

Canis familiaris [6] = organism: Canis familiaris; test: Percent change from control in conduction time (CT) at 10 uM concentration tested on Canine ventricular muscle fibre.; value ranges from -12 - -5; format: functional, Canis lupus familiaris, Muscle tissue; procedure, shortened: as §2
Canis familiaris [7] = organism: Canis familiaris; test: Maximum percent change in repolarization at 100 uM concentration on Canine Purkinje fibers.; format: functional, Canis lupus familiaris, Purkinje fiber; procedure, shortened: as §1
Canis familiaris [8] = organism: Canis familiaris; test: Maximum percent change in repolarization at 10 uM concentration on Canine Purkinje fibers.; format: functional, Canis lupus familiaris, Purkinje fiber; procedure, shortened: as §1
Canis familiaris [9] = organism: Canis familiaris; test: Maximum percent change in repolarization at 30 uM concentration on Canine Purkinje fibers.; format: functional, Canis lupus familiaris, Purkinje fiber; procedure, shortened: as §1
Canis familiaris [10] = organism: Canis familiaris; test: Percent change in repolarization at 10 Purkinje fibers; value ranges from -11- -25.; format: functional, Canis lupus familiaris, Purkinje fiber
Procedure, shortened: (§3)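 Canine Purkinje fibers were held in oxygenated (95% O2–5% CO2) physiological saline, pH 7.35–7.40, at 36 ± 0.5 °C and paced at 1.0 Hz with 2-ms pulses at twice diastolic threshold. Intracellular microelectrodes (3 M KCl) recorded Vmax and APD95 simultaneously. After up to 1 h of stabilization, compounds were tested from 10^-8 to 10^-3 M with 30 min per concentration. One compound per fiber, with vehicle controls. For N ≥ 3, values are the mean with the range.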

Canis familiaris [11] = organism: Canis familiaris; test: Maximum percent change in functional refractory period(FRP) of compound (10 uM) was tested from individual experiment on Canine ventricular muscle fibre.; set-up: species or system Canis lupus familiaris, Muscle tissue; procedure, shortened: as §2
Canis familiaris [12] = organism: Canis familiaris; test: Percent change from control in the functional refractory period (FRP) at 10 uM conc. on Canine ventricular muscle fibre.; value ranges from -1-20; set-up: species or system Canis lupus familiaris, Muscle tissue; procedure, shortened: as §2
Canis familiaris [13] = organism: Canis familiaris; test: Maximum percent change in functional refractory period (FRP) at 100 uM on Canine ventricular muscle fibre.; set-up: species or system Canis lupus familiaris, Muscle tissue; procedure, shortened: as §2
Cavia porcellus [14] = organism: Cavia porcellus; test: Concentration of compound which gives a 20% decrease in contractile force was tested on papillary muscle of guinea pig, activity was expressed as EC-20.; format: functional; details: Muscle tissue
Procedure, shortened: (§4)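 Contractile force measured in an isolated cardiac muscle preparation. Value is the concentration giving a 20% decrease in force of contraction. NR marks that this decrease was not reached. Values come from individual experiments; for N ≥ 3, the mean is given with the range.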

Canis familiaris [15] = organism: Canis familiaris; test: Percent change from control in the rate of rise of phase 0 of the action potential at 10 uM concentration on Canine Purkinje fibers.; value ranges from -32-3; set-up: species or system Canis lupus familiaris, Purkinje fiber; details: dog, in vitro
Canis familiaris [16] = organism: Canis familiaris; test: Maximum percent change in conduction time (CT) at 100 uM concentration tested on Canine ventricular muscle fibre; format: functional, Canis lupus familiaris, Muscle tissue; procedure, shortened: as §2
Canis familiaris [17] = organism: Canis familiaris; test: Maximum percent change in conduction time (CT) at 10 uM concentration tested on Canine ventricular muscle fibre; format: functional, Canis lupus familiaris, Muscle tissue; procedure, shortened: as §2
Canis familiaris [18] = organism: Canis familiaris; test: Maximum percent change in conduction time (CT) at 1 uM concentration tested on Canine ventricular muscle fibre; format: functional, Canis lupus familiaris, Muscle tissue; procedure, shortened: as §2
Canis familiaris [19] = organism: Canis familiaris; test: Percent change from control in conduction time (CT) at 10 uM concentration tested on Canine ventricular muscle fibre.; M is minimal(<10% change in CT); format: functional; details: Canis lupus familiaris, Muscle tissue; procedure, shortened: as §2
Canis familiaris [20] = organism: Canis familiaris; test: Percent change in repolarization at 10 Purkinje fibers.; value ranges from 0-25; format: functional, Canis lupus familiaris, Purkinje fiber; procedure, shortened: as §3
Canis familiaris [21] = organism: Canis familiaris; test: Maximum Percent change from control in the rate of rise of phase 0 of the action potential at 100 uM concentration on Canine Purkinje fibers.; set-up: species or system Canis lupus familiaris, Purkinje fiber; procedure, shortened: as §1
Canis familiaris [22] = organism: Canis familiaris; test: Percent change from control in the functional refractory period (FRP) at 10 uMconc. on Canine ventricular muscle fibre.; value ranges from -4-17; set-up: species or system Canis lupus familiaris, Muscle tissue
Canis familiaris [23] = organism: Canis familiaris; test: Maximum percent change in functional refractory period (FRP) at 0.1 uM on Canine ventricular muscle fibre.; set-up: species or system Canis lupus familiaris, Muscle tissue; procedure, shortened: as §2
Cavia porcellus [24] = organism: Cavia porcellus; test: Concentration of compound ( ) which gives a 20% decrease in contractile force was tested on papillary muscle of guinea pig, activity was expressed as EC-20.; format: functional; details: Muscle tissue; procedure, shortened: as §4
Canis familiaris [25] = organism: Canis familiaris; test: Percent change from control in the rate of rise of phase 0 of the action potential at 10 uM concentration on Canine Purkinje fibers.; set-up: species or system Canis lupus familiaris, Purkinje fiber; details: dog, in vitro
[26] = Maximum Percent change from control in the rate of rise of phase 0 of the action potential at 30 uM concentration on Canine Purkinje fibers; CB is conduction block.; format: functional, tissue-based; details: Purkinje fiber; procedure, shortened: as §1
Canis familiaris [27] = organism: Canis familiaris; test: Percent change from control in conduction time (CT) at 10 uM concentration tested on Canine ventricular muscle fibre.; format: functional, Canis lupus familiaris, Muscle tissue; procedure, shortened: as §2
Canis familiaris [28] = organism: Canis familiaris; test: Percent change in repolarization at 10 Purkinje fibers.; value ranges from -23-17; format: functional, Canis lupus familiaris, Purkinje fiber; procedure, shortened: as §3
Canis familiaris [29] = organism: Canis familiaris; test: Percent change from control in the functional refractory period (FRP) at 10 uM conc. on Canine ventricular muscle fibre.; set-up: species or system Canis lupus familiaris, Muscle tissue; procedure, shortened: as §2

Vmax (Canis familiaris [1]): -30.3% | Vmax [2]: -79% | Vmax (Canis familiaris [3]): -33% | Vmax (Canis familiaris [4]): -56%
SMILES: CCN(CC)CCCNC(=O)c1cc2cccc(OCc3ccccc3)c2[nH]1
CT (Canis familiaris [5]): -4% | CT (Canis familiaris [6]): -4% | APD95 (Canis familiaris [7]): 18% | APD95 (Canis familiaris [8]): -11% | APD95 (Canis familiaris [9]): -38% | APD95 (Canis familiaris [10]): -16.3% | FRP (Canis familiaris [11]): 20% | FRP (Canis familiaris [12]): 8% | FRP (Canis familiaris [13]): 7% | EC20 (Cavia porcellus [14]): 8 µM

Vmax (Canis familiaris [15]): -14.3% | Vmax (uM) (Canis familiaris [21]): -15%
SMILES: CCN(CC)CCCNC(=O)c1[nH]c(C)c(C)c1C
CT (Canis familiaris [16]): 8% | CT (Canis familiaris [17]): -9% | CT (Canis familiaris [18]): 6% | CT (Canis familiaris [19]): Minimal | APD95 (Canis familiaris [7]): -5% | APD95 (Canis familiaris [8]): 7% | APD95 (Canis familiaris [9]): 26% | APD95 (Canis familiaris [20]): 8.3% | FRP (Canis familiaris [22]): 5.7% | FRP (Canis familiaris [23]): 4% | FRP (Canis familiaris [13]): 28% | EC20 (Cavia porcellus [24]): 50 µM

Vmax (Canis familiaris [25]): -37.7% | Vmax (Canis familiaris [3]): -30% | Vmax (Canis familiaris [4]): -66%
SMILES: CCN(CC)CCNC(=O)c1cc2cccc(OCc3ccccc3)c2[nH]1
Vmax [26]: Conduction block | CT (Canis familiaris [16]): 4% | CT (Canis familiaris [27]): -13% | APD95 (Canis familiaris [8]): 17% | APD95 (Canis familiaris [9]): -25% | APD95 (Canis familiaris [28]): -7% | FRP (Canis familiaris [29]): 2% | FRP (Canis familiaris [13]): 10% | EC20 (Cavia porcellus [14]): 6 µM
